Experimental data as given in publication PMC2174413 (Environmental Health Perspectives, 2007).

Key:
[1] = test system: 3′-phosphoadenosine 5′-phosphosulfate synthase 1 (PAPSS1) mRNA; experiment: Real-time RT-PCR of PAPSS1 steady-state mRNA in treated TE 671 cells; assay type: cell-based, human; details: 24 hr, 0.005–0.5 μM, ΔΔCt method, HPRT1 internal standard
Method in brief: (§1)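 TE 671 cells were pre-grown 72 hr in phenol red–free DMEM, plated at 4 ×10⁴ cells/well in 10% dialyzed FCS medium, equilibrated 24 hr, and dosed 24 hr (DMSO carrier, quadruplicate per dose). Total RNA (1 μg) was reverse-transcribed with poly T primers for 60 min at 42°C. SYBR Green qPCR used 60°C annealing, 44 cycles and a melt curve, with samples in quadruplicate; mean ± SE.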

[2] = test system: sulfite oxidase (SUOX) mRNA; experiment: Real-time RT-PCR of SUOX steady-state mRNA in treated TE 671 cells; assay type: cell-based, human; details: 24 hr, 0.005–0.5 μM, ΔΔCt method, HPRT1 internal standard
Method in brief: as §1

[3] = test system: cysteine dioxygenase type I (CDO1) mRNA; experiment: Real-time RT-PCR of CDO1 steady-state mRNA in treated TE 671 cells; assay type: cell-based, human; details: 24 hr, 0.005–0.5 μM, ΔΔCt method, HPRT1 internal standard
Method in brief: as §1

[4] = target: T1, human DHEA sulfotransferase (SULT 2A1) (Homo sapiens, UniProt Q06520); experiment: Inhibition of sulfation of tritiated DHEA by SULT 2A1 in human liver cytosol; assay type: biochemical
T1 sequence (Q06520 1-285): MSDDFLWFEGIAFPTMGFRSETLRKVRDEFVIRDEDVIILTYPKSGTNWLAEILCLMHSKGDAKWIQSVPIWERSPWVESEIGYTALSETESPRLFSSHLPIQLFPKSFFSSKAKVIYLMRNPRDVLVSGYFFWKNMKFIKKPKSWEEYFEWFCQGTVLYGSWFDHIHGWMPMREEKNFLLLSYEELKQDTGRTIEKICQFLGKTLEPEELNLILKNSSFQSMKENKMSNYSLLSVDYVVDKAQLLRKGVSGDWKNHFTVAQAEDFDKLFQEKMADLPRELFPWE

SULT 2A1 = details: read-out: Km of SULT 2A1 for DHEA; ref Chang et al. 2001; cited from earlier work

Molecule	PAPSS1 mRNA expression level relative to undosed control [1]	SUOX mRNA expression level relative to undosed control [2]	CDO1 mRNA expression level relative to undosed control [3]	Ki [4] [µM]	Km (SULT 2A1) [µM]
CCCCC(CC)COC(=O)c1ccccc1C(=O)OCC(CC)CCCC (stereo not drawn) [bis(2-ethylhexyl)phthalate]	significant dose-dependent decreases	significant dose-dependent decreases			
Oc1ccc(Cl)cc1Cl [2,4-dichlorophenol]	did not show significant decreases	did not show significant decreases	did not show significant decreases		
bisphenol A dimethacrylate	decreased in a dose-dependent manner	decreased in a dose-dependent manner	did not affect		
CCCCCCCCCc1ccc(O)cc1 [4-n-Nonylphenol, 4-n-nonylphenol]	very significant dose-dependent decrease			10.5 ± 0.6	
Cc1cc(O)ccc1Cl [4-chloro-3-methylphenol]	did not show significant decreases	did not show significant decreases	did not show significant decreases		
CCCCOC(=O)c1ccccc1C(=O)OCCCC [Dibutyl phthalate, dibutyl phthalate]				21.5 ± 1.4	
C[C@]12CC[C@H](O)CC1=CC[C@@H]1[C@@H]2CC[C@]2(C)C(=O)CC[C@@H]12 [DHEA, dehydroepiandrosterone]					~2
CC(C)CCCCCCCOC(=O)c1ccccc1C(=O)OCCCCCCCC(C)C [Diisodecyl phthalate, diisodecyl phthalate]	clear decreasing trend				
CC(C)(c1ccc(O)cc1)c1ccc(O)cc1 [Bisphenol A, bisphenol A]				16.3 ± 0.8	
CC(C)(C)CC(C)(C)c1ccc(O)cc1 [4-tert-Octylphenol, 4-tert-octylphenol]				2.8 ± 0.1	
